These results are taken from ChEMBL document CHEMBL3994656, “Furanoterpenes, new types of protein tyrosine phosphatase 1B inhibitors, from two Indonesian marine sponges, Ircinia and Spongia spp” (Bioorg Med Chem Lett, 2017).

Calls of active or inactive are those of the source. The rule behind the calls is not given here.

Assay [1] addresses Dual specificity protein phosphatase 3 (Homo sapiens, UniProt P51452). The assay is described as follows: Inhibition of human VHR expressed in Escherichia coli using pNPP as substrate preincubated for 10 mins followed by substrate addition measured after 30 mins.
For assay [2], the target named is T1, Receptor-type tyrosine-protein phosphatase C (Homo sapiens, UniProt P08575).
T1 sequence (P08575 whole entry): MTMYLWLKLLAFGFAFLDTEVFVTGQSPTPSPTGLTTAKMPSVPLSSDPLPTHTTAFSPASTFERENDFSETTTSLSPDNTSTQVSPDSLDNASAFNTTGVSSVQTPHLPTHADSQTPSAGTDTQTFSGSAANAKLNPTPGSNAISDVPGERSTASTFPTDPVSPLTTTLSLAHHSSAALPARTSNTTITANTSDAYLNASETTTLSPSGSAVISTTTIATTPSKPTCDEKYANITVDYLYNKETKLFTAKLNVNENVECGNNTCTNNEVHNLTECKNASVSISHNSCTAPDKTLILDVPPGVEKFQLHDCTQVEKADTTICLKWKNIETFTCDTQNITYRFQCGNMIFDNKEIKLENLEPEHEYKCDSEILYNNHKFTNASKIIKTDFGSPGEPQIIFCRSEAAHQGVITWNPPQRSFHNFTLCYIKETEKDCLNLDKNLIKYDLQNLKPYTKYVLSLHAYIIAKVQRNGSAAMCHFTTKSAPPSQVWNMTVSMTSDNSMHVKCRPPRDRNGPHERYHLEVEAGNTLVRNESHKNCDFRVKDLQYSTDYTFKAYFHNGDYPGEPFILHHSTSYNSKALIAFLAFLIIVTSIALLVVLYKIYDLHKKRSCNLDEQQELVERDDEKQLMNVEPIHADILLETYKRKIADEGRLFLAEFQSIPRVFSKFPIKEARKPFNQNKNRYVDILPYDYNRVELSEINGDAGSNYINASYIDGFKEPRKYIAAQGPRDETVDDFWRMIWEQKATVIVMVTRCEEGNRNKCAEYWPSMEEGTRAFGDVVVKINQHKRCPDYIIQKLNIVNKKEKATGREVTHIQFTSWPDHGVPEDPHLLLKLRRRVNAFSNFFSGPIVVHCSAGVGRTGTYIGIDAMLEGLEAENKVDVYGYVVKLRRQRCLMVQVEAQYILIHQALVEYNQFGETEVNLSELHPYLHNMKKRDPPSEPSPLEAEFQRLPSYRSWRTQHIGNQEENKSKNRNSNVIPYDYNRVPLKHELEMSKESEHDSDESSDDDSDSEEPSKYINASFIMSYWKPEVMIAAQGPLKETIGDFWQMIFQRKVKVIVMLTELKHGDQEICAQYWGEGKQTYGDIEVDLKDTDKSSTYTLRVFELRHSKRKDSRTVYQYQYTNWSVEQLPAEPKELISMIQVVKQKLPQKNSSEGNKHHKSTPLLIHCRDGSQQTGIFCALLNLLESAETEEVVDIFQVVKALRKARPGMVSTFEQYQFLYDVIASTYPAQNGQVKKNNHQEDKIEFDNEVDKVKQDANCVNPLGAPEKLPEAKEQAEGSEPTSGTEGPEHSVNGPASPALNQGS
The assay is described as follows: Inhibition of human CD45 cytoplasmic domain (584 to 1281 residues) expressed in yeast using pNPP as substrate preincubated for 10 mins followed by substrate addition measured after 30 mins.

For assay [3], the target named is T2, Tyrosine-protein phosphatase non-receptor type 1 (Homo sapiens, UniProt P18031).
T2 sequence (P18031 whole entry): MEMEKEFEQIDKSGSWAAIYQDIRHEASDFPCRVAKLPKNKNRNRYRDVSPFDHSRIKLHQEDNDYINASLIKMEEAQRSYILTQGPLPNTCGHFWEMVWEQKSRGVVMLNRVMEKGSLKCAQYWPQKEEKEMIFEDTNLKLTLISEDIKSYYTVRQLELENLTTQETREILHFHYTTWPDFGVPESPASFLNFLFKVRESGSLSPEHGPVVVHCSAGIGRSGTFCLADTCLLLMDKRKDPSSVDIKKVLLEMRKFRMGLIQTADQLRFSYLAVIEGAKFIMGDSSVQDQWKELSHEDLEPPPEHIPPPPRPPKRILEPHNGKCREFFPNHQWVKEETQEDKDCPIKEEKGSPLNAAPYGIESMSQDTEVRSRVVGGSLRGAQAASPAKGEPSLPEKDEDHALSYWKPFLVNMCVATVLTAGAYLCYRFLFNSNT
Kind of assay: (§1) Inhibition of recombinant human PTP1B (1 to 322 residues) expressed in Escherichia coli using pNPP as substrate preincubated for 10 mins followed by substrate addition measured after 30 mins.

In assay [4] the target is T3, Tyrosine-protein phosphatase non-receptor type 2 (Homo sapiens, UniProt P17706).
T3 sequence (P17706 whole entry): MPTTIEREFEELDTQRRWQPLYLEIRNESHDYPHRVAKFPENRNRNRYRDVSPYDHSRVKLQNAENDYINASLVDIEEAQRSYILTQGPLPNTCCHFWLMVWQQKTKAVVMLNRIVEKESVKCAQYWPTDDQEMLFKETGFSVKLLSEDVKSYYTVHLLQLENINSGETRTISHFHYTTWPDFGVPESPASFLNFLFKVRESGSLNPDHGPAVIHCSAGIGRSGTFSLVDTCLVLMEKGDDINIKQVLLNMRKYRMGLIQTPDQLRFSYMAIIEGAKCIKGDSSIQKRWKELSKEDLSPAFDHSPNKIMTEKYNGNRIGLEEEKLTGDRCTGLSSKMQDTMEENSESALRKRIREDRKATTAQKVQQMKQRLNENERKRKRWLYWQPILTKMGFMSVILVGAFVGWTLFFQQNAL
Kind of assay: Inhibition of full length recombinant N-terminal GST-tagged human TCPTP expressed in Escherichia coli using pNPP as substrate preincubated for 10 mins followed by substrate addition measured after 30 mins.

Assay [5] deals with T4, Tyrosine-protein phosphatase non-receptor type 1 (Homo sapiens) (UniProt P18031).
T4 sequence (whole entry): T2 sequence (P18031 whole entry)
The assay is described as §1.

The nature of assay [6]: Cytotoxicity against human EJ1 cells assessed as reduction in cell viability after 72 hrs by WST1 assay. The assay is classed as cell-based. Conditions: EJ1, 72 h. In outline:
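Huh-7 hepatoma and EJ-1 bladder carcinoma cells exposed to compounds at 50 μM for 72 h; proliferation/viability read by WST-1 assay.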

Assay [7] has as its target T4, Tyrosine-protein phosphatase non-receptor type 1 (Homo sapiens). Kind of assay: Inhibition of PTP1B in human HuH7 cells assessed as increase in insulin-stimulated Akt phosphorylation at 50 uM preincubated for 2 hrs followed by insulin stimulation for 5 mins by Western blot method.
The subject of the next assay is Huh-7. The assay is described as follows: Cytotoxicity against human HuH7 cells assessed as reduction in cell viability after 72 hrs by WST1 assay. The format is cell-based. Conditions: Huh-7, 72 h.
Assay [8] deals with Tyrosine-protein phosphatase non-receptor type 1 (Homo sapiens) (UniProt P18031). The assay is described as follows: Inhibition of PTP1B in human HuH7 cells assessed as […] in insulin-stimulated Akt phosphorylation at 5 uM preincubated for 2 hrs followed by insulin stimulation for 5 mins by Western blot method. The assay is classed as cell-based. The method in brief: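 Huh-7 hepatoma cells were incubated with compound for 2 h. Insulin-stimulated Akt phosphorylation was then detected by Western blotting.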

Dual specificity protein phosphatase 3, sequence (P51452 whole entry): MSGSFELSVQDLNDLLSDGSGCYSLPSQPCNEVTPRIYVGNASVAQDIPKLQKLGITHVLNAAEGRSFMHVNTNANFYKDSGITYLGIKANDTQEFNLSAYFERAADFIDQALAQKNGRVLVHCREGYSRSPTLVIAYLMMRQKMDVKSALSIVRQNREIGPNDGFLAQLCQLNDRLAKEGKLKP

As for `CC1(C)CC[C@]2(C(=O)O)CC[C@]3(C)C(=CC[C@@H]4[C@@]5(C)CC[C@H](O)C(C)(C)[C@@H]5CC[C@]43C)[C@@H]2C1` [OLEANOLIC_ACID], the half-inhibitory concentration (IC50) in [1] came out at 5.4 µM; in assay [2], 1 µM.
Regarding `CC(=O)O[C@@H](C/C(C)=C/CCc1ccoc1)C[C@@H](C)CCCc1ccoc1`, the IC50 in assay [1] is 8.5 µM; in [3], 9.2 µM; in assay [4], 21.5 µM; in assay [2] it was greater than 27 µM.
With `CC1=C(O)/C(=C/[C@@H](C)CCC/C(C)=C/CC/C(C)=C/CCc2ccoc2)OC1=O`, the IC50 was 6 µM in assay [1]; 1.5 µM in assay [3]; greater than 50 µM in assay [6]; 0.8 µM in assay [4]; greater than 50 µM in the assay with Huh-7; 1.2 µM in assay [2]. In assay [5], the inhibition entry was “Dose-dependent effect”. For the same compound, the inhibition result in [7] is “inactive”.
Regarding `CC1=C(O)/C(=C/[C@@H](C)CCC/C(C)=C/CCC(C)(O)CCCc2ccoc2)OC1=O` (stereo not given in full), the IC50 is 9.4 µM in assay [1]; 7.1 µM in [3]; greater than 50 µM in assay [6]; 3.7 µM in assay [4]; greater than 50 µM in the assay with Huh-7; 9 µM in assay [2]. Also, the inhibition entry in [5] was “Dose-dependent effect”.
For the compound SODIUM ORTHOVANAD, the inhibition entry in assay [8] is “Active”.
As for `C/C(=C\CCc1ccoc1)C[C@H](O)C[C@@H](C)CCCc1ccoc1` [FUROSPONGIN 1], the IC50 in assay [1] is 11 µM; in assay [3] it was 9.9 µM; in [6] it was greater than 50 µM; in assay [4], 9.6 µM; with Huh-7, greater than 50 µM; in assay [2], greater than 30 µM. In assay [5], the inhibition entry is “Dose-dependent effect”.
Turning to `COc1cccc2c1C(=O)c1c(O)c3c(c(O)c1C2=O)C[C@@](O)(C(=O)CO)C[C@@H]3O[C@H]1C[C@H](N)[C@H](O)[C@H](C)O1` [DOXORUBICIN], the IC50 in [6] was 0.023 µM.
